Measured values from ChEMBL document CHEMBL1133370, “N-(sulfonamido)alkyl[tetrahydro-1H-benzo[e]indol-2-yl]amines: potent antagonists of human neuropeptide Y Y5 receptor” (Bioorg Med Chem Lett, 2000).

Target: T1, Neuropeptide Y receptor type 5 (Homo sapiens, UniProt Q15761)
T1 sequence (Q15761 whole entry): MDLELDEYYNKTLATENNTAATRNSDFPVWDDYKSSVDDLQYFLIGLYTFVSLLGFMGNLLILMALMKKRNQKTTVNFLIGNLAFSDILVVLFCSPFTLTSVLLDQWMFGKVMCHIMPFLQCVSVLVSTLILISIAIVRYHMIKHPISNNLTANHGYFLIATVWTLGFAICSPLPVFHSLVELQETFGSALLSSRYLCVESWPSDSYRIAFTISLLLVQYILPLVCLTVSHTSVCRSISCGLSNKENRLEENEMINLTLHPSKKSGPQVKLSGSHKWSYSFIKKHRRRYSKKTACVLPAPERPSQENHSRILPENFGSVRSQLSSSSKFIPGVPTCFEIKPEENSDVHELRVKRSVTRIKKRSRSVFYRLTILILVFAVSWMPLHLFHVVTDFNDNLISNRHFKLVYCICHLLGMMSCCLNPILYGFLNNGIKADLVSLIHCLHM
Assay: Binding affinity for human Neuropeptide Y receptor type 5 in HEK293 cells
Type: cell-based
Outline: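 Membranes from HEK293 cells stably transfected with human NPY5 cDNA, prepared in 20 mM HEPES buffer with NaCl, 0.22 mM KH2PO4, 1.3 mM CaCl2, 0.8 mM MgSO4, pH 7.4. Centrifuged, washed, membrane radioactivity gamma-counted. Non-specific binding with 300 nM NPY. IC50 is 50% inhibition of specific binding, averaged over ≥2 experiments.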

Row | Structure (SMILES) | IC50
1 | O=C(NC1=NC2CCc3cc(Cl)ccc3C2C1)[C@H]1CC[C@H](CNS(=O)(=O)c2ccccc2)CC1 (stereo partly drawn) | 111 nM
2 | COc1ccc2c(c1)CCC(NCCc1ccc(OC)c(OC)c1)C2Cc1ccccc1 (stereo not drawn) | ~1000 nM
3 | O=C(NC1=NC2CCc3cc(O)ccc3C2C1)[C@H]1CC[C@H](CNS(=O)(=O)c2ccccc2)CC1 (stereo partly drawn) | 9 nM
4 | N[C@@H](CCCCNS(=O)(=O)c1ccccc1F)C(=O)NC1=NC2CCc3cc(F)ccc3C2C1 (stereo partly drawn) | 202 nM
5 | O=C(NC1=NC2CCc3ccccc3C2C1)[C@H]1CC[C@H](CNS(=O)(=O)c2ccccc2)CC1 (stereo partly drawn) | 60 nM
6 | COc1ccc2c(c1)CCC1N=C(NC(C)=O)CC21 (stereo not drawn) | > 1000 nM

More lines, now with the values ahead:

Row | IC50 | Structure (SMILES)
7 | 35 nM | COc1ccc2c(c1)CCC1N=C(NC[C@H]3CC[C@H](CNS(=O)(=O)c4ccccc4F)CC3)CC21 (stereo partly drawn)
8 | 121 nM | COc1ccc2c(c1)CCC1N=C(NC(=O)[C@H]3CC[C@H](CNS(=O)(=O)c4ccccc4F)CC3)CC21 (stereo partly drawn)
9 | 39 nM | O=S(=O)(NC[C@H]1CC[C@H](CNC2=NC3CCc4ccccc4C3C2)CC1)c1ccccc1 (stereo partly drawn)
10 | 1 nM | O=S(=O)(NC[C@H]1CC[C@H](CNC2=NC3CCc4cc(O)ccc4C3C2)CC1)c1ccccc1 (stereo partly drawn)
11 | 54 nM | O=S(=O)(NC[C@H]1CC[C@H](CNC2=NC3CCc4cc(Cl)ccc4C3C2)CC1)c1ccccc1 (stereo partly drawn)
12 | 91 nM | COc1ccc2c(c1)CCC1N=C(NC(=O)[C@H]3CC[C@H](CNS(=O)(=O)c4ccccc4)CC3)CC21 (stereo partly drawn)
13 | 57 nM | COc1ccc2c(c1)CCC1N=C(NC[C@H]3CC[C@H](CNS(=O)(=O)c4ccccc4)CC3)CC21 (stereo partly drawn)
